Experiment [1] concerns the target von Hippel-Lindau disease tumor suppressor/RAC-alpha serine/threonine-protein kinase (Homo sapiens) (UniProt P31749+P40337). Description: Protac activity at VHL/AKT in human PC-3 cells assessed as reduction in total Akt level at 1 uM incubated for 24 hrs by Western blot analysis. The class given is cell-based. In outline: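 Cells grown in DMEM with 10% FBS at 37 °C, 5% CO2, then exposed to compound at 1 μM for 24 h. Lysates made in 2X urea/SDS sample buffer, run on 4–12% Bis-Tris gels, transferred to PVDF, probed for total AKT overnight at 4 °C; HRP/chemiluminescence detection with β-actin as loading control.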
In general terms: A western blot detects proteins with antibodies after separation by electrophoresis.

Experiment [2] has as its system PC-3. Description: Inhibition of colony formation in human PC-3 cells at 0.1 to 10 uM incubated for 2 weeks with media replacement for every 2 days by crystal violet staining based analysis. To be noted: dose 0.1-10 µM. Format: functional, cell-based. In outline: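 PC3 cells kept 14 days with compound; compound-containing medium replenished every two days. Viable cells stained with 0.5% crystal violet.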

Active and inactive are the calls of the source. No cut-off for these calls is given here.

Sequence of von Hippel-Lindau disease tumor suppressor/RAC-alpha serine/threonine-protein kinase (Homo sapiens) (P31749 whole entry, looked up): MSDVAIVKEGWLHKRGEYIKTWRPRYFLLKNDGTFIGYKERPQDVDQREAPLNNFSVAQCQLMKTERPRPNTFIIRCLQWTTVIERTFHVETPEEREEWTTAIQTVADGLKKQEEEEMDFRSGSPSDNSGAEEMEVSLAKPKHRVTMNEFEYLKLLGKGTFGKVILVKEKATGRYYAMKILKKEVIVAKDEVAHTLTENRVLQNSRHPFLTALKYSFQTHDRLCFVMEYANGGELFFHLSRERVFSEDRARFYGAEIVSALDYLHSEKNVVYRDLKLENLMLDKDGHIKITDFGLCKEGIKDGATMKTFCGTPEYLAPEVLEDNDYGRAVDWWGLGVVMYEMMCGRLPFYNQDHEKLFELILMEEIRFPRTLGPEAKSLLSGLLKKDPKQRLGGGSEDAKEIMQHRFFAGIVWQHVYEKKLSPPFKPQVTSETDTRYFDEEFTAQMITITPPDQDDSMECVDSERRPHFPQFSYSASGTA
Sequence of von Hippel-Lindau disease tumor suppressor/RAC-alpha serine/threonine-protein kinase (Homo sapiens) (P40337 whole entry, looked up): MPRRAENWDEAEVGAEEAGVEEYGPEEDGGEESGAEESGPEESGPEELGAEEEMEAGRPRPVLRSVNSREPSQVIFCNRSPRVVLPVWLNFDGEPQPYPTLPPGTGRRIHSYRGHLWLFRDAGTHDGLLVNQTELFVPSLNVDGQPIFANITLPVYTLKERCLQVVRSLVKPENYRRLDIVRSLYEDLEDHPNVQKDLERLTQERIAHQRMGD

As for `Cc1ncsc1-c1ccc(CNC(=O)[C@@H]2C[C@@H](O)CN2C(=O)[C@@H](NC(=O)COCC(=O)NCCc2cccc(-c3ccc4nc(-c5cccnc5N)n(-c5ccc(C6(N)CCC6)cc5)c4n3)c2)C(C)(C)C)cc1`, the outcome in experiment [1] was Active. On the same count and under the same terms, then `Cc1ncsc1-c1ccc(CNC(=O)[C@@H]2C[C@@H](O)CN2C(=O)[C@@H](NC(=O)COCCOCCOCCOCCOCC(=O)NCCc2cccc(-c3ccc4nc(-c5cccnc5N)n(-c5ccc(C6(N)CCC6)cc5)c4n3)c2)C(C)(C)C)cc1`, with “Active”.

Take `Cc1ncsc1-c1ccc(CNC(=O)[C@@H]2C[C@@H](O)CN2C(=O)[C@@H](NC(=O)CCCCCCCCCCNC(=O)CCc2cccc(-c3ccc4nc(-c5cccnc5N)n(-c5ccc(C6(N)CCC6)cc5)c4n3)c2)C(C)(C)C)cc1`: the inhibition result in experiment [2] is “Active”. Besides, in experiment [1], the outcome was Active. In the case of `Cc1ncsc1-c1ccc(CNC(=O)[C@@H]2C[C@@H](O)CN2C(=O)[C@@H](NC(=O)COCCOCCOCCNC(=O)CCc2cccc(-c3ccc4nc(-c5cccnc5N)n(-c5ccc(C6(N)CCC6)cc5)c4n3)c2)C(C)(C)C)cc1`, the result in experiment [1] was Active. For the compound `Cc1ncsc1-c1ccc(CNC(=O)[C@@H]2C[C@@H](O)CN2C(=O)[C@@H](NC(=O)CCCCCCCCCC(=O)NCCc2cccc(-c3ccc4nc(-c5cccnc5N)n(-c5ccc(C6(N)CCC6)cc5)c4n3)c2)C(C)(C)C)cc1`, the inhibition result in experiment [2] was “Active”. Moreover, the result in experiment [1] was Active. Regarding `Cc1ncsc1-c1ccc(CNC(=O)[C@@H]2C[C@@H](O)CN2C(=O)[C@@H](NC(=O)CCCCCCCNC(=O)CCc2cccc(-c3ccc4nc(-c5cccnc5N)n(-c5ccc(C6(N)CCC6)cc5)c4n3)c2)C(C)(C)C)cc1`, in experiment [1], the result was Active. `Cc1ncsc1-c1ccc(CNC(=O)[C@@H]2C[C@@H](O)CN2C(=O)[C@@H](NC(=O)COCCNC(=O)CCc2cccc(-c3ccc4nc(-c5cccnc5N)n(-c5ccc(C6(N)CCC6)cc5)c4n3)c2)C(C)(C)C)cc1`: the result in experiment [1] was Active. The same measure, in the same setting: then `Cc1ncsc1-c1ccc(CNC(=O)[C@@H]2C[C@@H](O)CN2C(=O)[C@@H](NC(=O)CCCCCCCC(=O)NCCc2cccc(-c3ccc4nc(-c5cccnc5N)n(-c5ccc(C6(N)CCC6)cc5)c4n3)c2)C(C)(C)C)cc1`, with “Active”; and `Cc1ncsc1-c1ccc(CNC(=O)[C@@H]2C[C@@H](O)CN2C(=O)[C@@H](NC(=O)CCCCCCCCNC(=O)CCc2cccc(-c3ccc4nc(-c5cccnc5N)n(-c5ccc(C6(N)CCC6)cc5)c4n3)c2)C(C)(C)C)cc1`, with “Active”; and `Cc1ncsc1-c1ccc(CNC(=O)[C@@H]2C[C@@H](O)CN2C(=O)[C@@H](NC(=O)CCOCCOCCNC(=O)CCc2cccc(-c3ccc4nc(-c5cccnc5N)n(-c5ccc(C6(N)CCC6)cc5)c4n3)c2)C(C)(C)C)cc1`, with “Active”. Same read-out and setting: then `Cc1ncsc1-c1ccc(CNC(=O)[C@@H]2C[C@@H](O)CN2C(=O)[C@@H](NC(=O)CCOCCOCCOCCOCCOCCC(=O)NCCc2cccc(-c3ccc4nc(-c5cccnc5N)n(-c5ccc(C6(N)CCC6)cc5)c4n3)c2)C(C)(C)C)cc1`, with “Active”. Regarding `Cc1ncsc1-c1ccc(CNC(=O)[C@@H]2C[C@@H](O)CN2C(=O)[C@@H](NC(=O)COCCOCCNC(=O)CCc2cccc(-c3ccc4nc(-c5cccnc5N)n(-c5ccc(C6(N)CCC6)cc5)c4n3)c2)C(C)(C)C)cc1`, the outcome in experiment [1] was Active.

With `Cc1ncsc1-c1ccc(CNC(=O)[C@@H]2C[C@@H](O)CN2C(=O)[C@@H](NC(=O)CCOCCNC(=O)CCc2cccc(-c3ccc4nc(-c5cccnc5N)n(-c5ccc(C6(N)CCC6)cc5)c4n3)c2)C(C)(C)C)cc1`, in experiment [1], the result was Active. The same measure, in the same setting: then `Cc1ncsc1-c1ccc(CNC(=O)[C@@H]2C[C@@H](O)CN2C(=O)[C@@H](NC(=O)CCOCCC(=O)NCCc2cccc(-c3ccc4nc(-c5cccnc5N)n(-c5ccc(C6(N)CCC6)cc5)c4n3)c2)C(C)(C)C)cc1`, with “Active”.

On to `Cc1ncsc1-c1ccc(CNC(=O)[C@@H]2C[C@@H](O)CN2C(=O)[C@@H](NC(=O)CCCCCCCCCNC(=O)CCc2cccc(-c3ccc4nc(-c5cccnc5N)n(-c5ccc(C6(N)CCC6)cc5)c4n3)c2)C(C)(C)C)cc1`, for which, in experiment [1], the outcome was Active.

The values above are taken from ChEMBL document CHEMBL5214961, “Novel Allosteric Inhibitor-Derived AKT Proteolysis Targeting Chimeras (PROTACs) Enable Potent and Selective AKT Degradation in KRAS/BRAF Mutant Cells” (J Med Chem, 2022).
